Measurements: ChEMBL document CHEMBL1687816, “Effect of antacids on the pharmacokinetics of raltegravir in human immunodeficiency virus-seronegative volunteers” (Antimicrob Agents Chemother, 2010)

Columns and labels:
[1] = Tmax in HIV-seronegative healthy volunteers at 400 mg, po administered as single dose by LC-MS/MS; assay type: ADME, organism-based; conditions: human, in vivo
How it was run: (§1)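 Single fasted 400 mg oral dose was given alone or with 30 ml antacid in a crossover design with a 5- to 12-day washout. Fasting continued for 4 h post-dose. Plasma was assayed by LC/MS/MS (LLOQ 5 ng/ml). Cmax, Tmax and 12-h concentration were read visually from the profiles.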

[2] = Tmax in HIV-seronegative healthy volunteers at 400 mg, po administered as single dose by LC-MS/MS in presence of albuminium, magnesium and simethicone-containg antacid; assay type: ADME, organism-based; conditions: human, in vivo; how it was run: as §1
[3] = Drug level in HIV-seronegative healthy volunteers blood at 400 mg, po administered as single dose after 12 hrs by LC-MS/MS in presence of albuminium, magnesium and simethicone-containg antacid; assay type: ADME, organism-based; conditions: human, read-out: Drug uptake; how it was run: as §1
[4] = Drug level in HIV-seronegative healthy volunteers blood at 400 mg, po administered as single dose after 12 hrs by LC-MS/MS; assay type: ADME, organism-based; conditions: human, read-out: Drug uptake; how it was run: as §1
[5] = Cmax in HIV-seronegative healthy volunteers at 400 mg, po administered as single dose by LC-MS/MS in presence of albuminium, magnesium and simethicone-containg antacid; assay type: ADME, organism-based; set-up: dose 400 mg, route oral; conditions: human, in vivo; how it was run: as §1
[6] = AUC (0 to infinity) in HIV-seronegative healthy volunteers at 400 mg, po administered as single dose by LC-MS/MS in presence of albuminium, magnesium and simethicone-containg antacid; assay type: ADME, organism-based; set-up: dose 400 mg, time infinity, route oral; conditions: human, plasma
How it was run: (§2)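 Randomized crossover in HIV-seronegative volunteers: after an 8-h overnight fast, a single observed oral 400 mg dose was given alone or with 30 ml aluminium/magnesium/simethicone antacid, with a 5- to 12-day washout between visits. Plasma was sampled at 0.5–48 h and assayed by LC/MS/MS (13C6 internal standard, linear 5–10,000 ng/ml). Noncompartmental AUC was computed by the linear-log trapezoidal rule and reported as a geometric mean.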

[7] = Cmax in HIV-seronegative healthy volunteers at 400 mg, po administered as single dose by LC-MS/MS; assay type: ADME, organism-based; set-up: dose 400 mg, route oral; conditions: human, in vivo; how it was run: as §1
[8] = AUC (0 to infinity) in HIV-seronegative healthy volunteers at 400 mg, po administered as single dose by LC-MS/MS; assay type: ADME, organism-based; set-up: dose 400 mg, route oral, time infinity; conditions: human, plasma; how it was run: as §2
[9] = AUC (0 to 12 hrs) in HIV-seronegative healthy volunteers at 400 mg, po administered as single dose by LC-MS/MS in presence of albuminium, magnesium and simethicone-containg antacid; assay type: ADME, organism-based; set-up: dose 400 mg, time < 12 hr, route oral; conditions: human, plasma; how it was run: as §2
[10] = AUC (0 to 12 hrs) in HIV-seronegative healthy volunteers at 400 mg, po administered as single dose by LC-MS/MS; assay type: ADME, organism-based; set-up: dose 400 mg, time < 12 hr, route oral; conditions: human, plasma; how it was run: as §2
Homo sapiens [11] = assay: Ratio of AUC (0 to 12 hrs) in HIV-seronegative healthy volunteers at 400 mg, po administered as single dose in presence of albuminium, magnesium and simethicone-containg antacid to AUC (0 to 12 hrs) in HIV-seronegative healthy volunteers at 400 mg, po administered as single dose; assay type: ADME, organism-based; conditions: in vivo
How it was run: (§3)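 Randomized crossover in HIV-seronegative volunteers: after an 8-h fast, a single oral 400 mg RAL dose was given with or without 30 ml antacid (2.7 g Mg hydroxide, 3 g Al hydroxide gel, 240 mg simethicone), with a 5–12 day washout. Plasma was sampled 0.5–48 h and assayed by LC/MS/MS (LLOQ 5 ng/ml). Noncompartmental analysis; log-transformed geometric mean ratios with 90% CI; paired t tests.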

Homo sapiens [12] = assay: Ratio of AUC (0 to infinity) in HIV-seronegative healthy volunteers at 400 mg, po administered as single dose in presence of albuminium, magnesium and simethicone-containg antacid to AUC (0 to 12 hrs) in HIV-seronegative healthy volunteers at 400 mg, po administered as single dose; assay type: ADME, organism-based; conditions: in vivo; how it was run: as §3
Homo sapiens [13] = assay: (§4) Ratio of Cmax in HIV-seronegative healthy volunteers at 400 mg, po administered as single dose in presence of albuminium, magnesium and simethicone-containg antacid to Cmax in HIV-seronegative healthy volunteers at 400 mg, po administered as single dose; assay type: ADME, organism-based; conditions: in vivo; how it was run: as §3
Blood = assay: as §4, with “drug level” for “Cmax”, “volunteers blood” for “volunteers”, “mg after 12 hrs,” for “mg,”; assay type: ADME, organism-based; conditions: human, in vivo; how it was run: as §3
Homo sapiens [14] = assay: Toxicity in HIV-seronegative healthy volunteers assessed as occurrence of mild headache at 400 mg, po administered as single dose; assay type: organism-based; conditions: in vivo
How it was run: (§5)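 Clinical adverse events were assessed during the two 12-h pharmacokinetic visits and at 24 and 48 h after a single oral 400 mg dose, given with or without 30 ml antacid. Events were graded with the 2004 Division of AIDS toxicity tables. Laboratory tests were run at screening and at 24 h post-dose.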

Homo sapiens [15] = assay: Toxicity in HIV-seronegative healthy volunteers assessed as occurrence of mild headache at 400 mg, po administered as single dose in presence of 30 ml albuminium, magnesium and simethicone-containg antacid; assay type: organism-based; conditions: in vivo; how it was run: as §5
Homo sapiens [16] = assay: Ratio of AUC (0 to infinity) in HIV-infected patients at 400 mg, po treated after 2 hrs administration of 20 mg proton pump inhibitor omeprazole to AUC (0 to infinity) in HIV-infected patients at 400 mg, po; assay type: ADME, organism-based; conditions: in vivo
Homo sapiens [17] = assay: Ratio of Cmax in HIV-infected patients at 400 mg, po treated after 2 hrs administration of 20 mg proton pump inhibitor omeprazole to Cmax in HIV-infected patients at 400 mg, po; assay type: ADME, organism-based; conditions: in vivo
Homo sapiens [18] = assay: Ratio of drug level in HIV-infected patients at 400 mg, po treated after 2 hrs administration of 20 mg proton pump inhibitor omeprazole after 12 hrs to drug level in HIV-infected patients at 400 mg, po after 12 hrs; assay type: ADME, organism-based; conditions: in vivo
[19] = Terminal half life in human at 400 mg BID; assay type: ADME, organism-based; conditions: in vivo, read-out: beta t1/2 (converted)
[20] = Primary phase half life in human at 400 mg BID; assay type: ADME, organism-based; conditions: in vivo, read-out: alphat1/2 (converted)

Cc1nnc(C(=O)NC(C)(C)c2nc(C(=O)NCc3ccc(F)cc3)c(O)c(=O)n2C)o1 [RALTEGRAVIR]
Tmax [1]: 3 h
Tmax [2]: 1 h
concentration at 12 h [3]: 0.013 µg/mL
concentration at 12 h [4]: 0.037 µg/mL
Cmax [5]: 1.45 µg/mL
AUC(0-inf) [6]: 3.42 µg·h/mL
Cmax [7]: 0.945 µg/mL
AUC(0-inf) [8]: 3.54 µg·h/mL
AUC(0-t) at 12 h [9]: 3.3 µg·h/mL
AUC(0-t) at 12 h [10]: 3.04 µg·h/mL
Ratio (Homo sapiens [11]): 1.08
Ratio (Homo sapiens [12]): 0.96
Ratio (Homo sapiens [13]): 1.53
Ratio (Blood): 0.33
Activity (Homo sapiens [14]): 25%
Activity (Homo sapiens [15]): 42%
Ratio (Homo sapiens [16]): 3
Ratio (Homo sapiens [17]): 4
Ratio (Homo sapiens [18]): 1.5
half-life [19]: 9 h
half-life [20]: 1 h
